From ChEMBL document CHEMBL1140377, “2,5-diketopiperazines as potent, selective, and orally bioavailable oxytocin antagonists. 2. Synthesis, chirality, and pharmacokinetics” (J Med Chem, 2005)

Experiments:
[1] = target: T1, Oxytocin receptor (Homo sapiens, UniProt P30559); experiment: Displacement of [3H]oxytocin from human Oxytocin receptor
T1 sequence (P30559 whole entry): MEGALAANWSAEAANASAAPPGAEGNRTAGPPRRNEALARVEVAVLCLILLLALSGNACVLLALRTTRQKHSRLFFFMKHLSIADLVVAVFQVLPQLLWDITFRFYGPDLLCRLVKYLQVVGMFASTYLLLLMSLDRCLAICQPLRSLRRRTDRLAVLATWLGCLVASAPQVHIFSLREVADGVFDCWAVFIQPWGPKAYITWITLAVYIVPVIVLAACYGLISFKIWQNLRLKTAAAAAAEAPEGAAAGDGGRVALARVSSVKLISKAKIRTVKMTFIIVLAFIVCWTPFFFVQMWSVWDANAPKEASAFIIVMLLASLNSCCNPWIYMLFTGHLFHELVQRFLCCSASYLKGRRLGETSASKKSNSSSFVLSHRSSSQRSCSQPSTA

[2] = Bioavailability in rat; type: ADME, organism-based; conditions: in vivo
[3] = Volume of distribution in rat; type: ADME, organism-based; conditions: in vivo, read-out: Vdss
[4] = Half life in rat; type: ADME; conditions: in vivo
[5] = Lipophilicity of the compound measured as CHI LogD by HPLC; type: physicochemical
[6] = Per oral administration of 5 mg/Kg of dose required for measuring Area under concentration of curve in rat; type: ADME; conditions: in vivo
In short: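 Rats (n=2) received 5 mg/kg in 5% DMSO/95% PEG400. Plasma exposure is reported as AUC in h ng mL−1.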

[7] = Plasma clearance in rat; conditions: in vivo
[8] = Per oral administration of 0.6 mg/Kg of dose required for measuring Area under concentration of curve in dog; type: ADME, Canis lupus familiaris; conditions: in vivo
In short: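 Dogs (n=1) received 0.6 mg/kg in either 5% DMSO/95% PEG400 or 5% DMSO/95% labrafil. Exposure is given as plasma AUC in h ng mL−1.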

[9] = Volume of distribution in dog; type: ADME, organism-based, Canis lupus familiaris; conditions: in vivo, read-out: Vdss
[10] = Bioavailability in dog; type: ADME, organism-based, Canis lupus familiaris; conditions: in vivo
[11] = target: Vasopressin V2 receptor (Homo sapiens, UniProt P30518); experiment: Displacement of [3H]oxytocin from human V2 vasopressin receptor
Sequence of Vasopressin V2 receptor (P30518 whole entry): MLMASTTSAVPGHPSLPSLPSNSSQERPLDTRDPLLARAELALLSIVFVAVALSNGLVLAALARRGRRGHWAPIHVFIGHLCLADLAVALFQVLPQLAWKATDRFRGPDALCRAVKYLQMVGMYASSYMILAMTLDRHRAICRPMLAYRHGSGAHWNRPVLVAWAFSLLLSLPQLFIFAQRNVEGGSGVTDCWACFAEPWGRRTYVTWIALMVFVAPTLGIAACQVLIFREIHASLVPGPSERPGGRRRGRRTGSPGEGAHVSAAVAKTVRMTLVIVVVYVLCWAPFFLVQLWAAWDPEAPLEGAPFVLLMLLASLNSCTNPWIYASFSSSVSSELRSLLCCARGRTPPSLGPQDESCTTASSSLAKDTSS

[12] = Per oral administration of 5 mg/Kg of dose required for measuring Area under concentration of curve in dog; type: ADME, Canis lupus familiaris; conditions: in vivo
[13] = Plasma clearance in dog; conditions: in vivo
[14] = target: T2, Vasopressin V1b receptor (Homo sapiens, UniProt P47901); experiment: Displacement of [3H]vasopressin from human V1b vasopressin receptor
T2 sequence (P47901 whole entry): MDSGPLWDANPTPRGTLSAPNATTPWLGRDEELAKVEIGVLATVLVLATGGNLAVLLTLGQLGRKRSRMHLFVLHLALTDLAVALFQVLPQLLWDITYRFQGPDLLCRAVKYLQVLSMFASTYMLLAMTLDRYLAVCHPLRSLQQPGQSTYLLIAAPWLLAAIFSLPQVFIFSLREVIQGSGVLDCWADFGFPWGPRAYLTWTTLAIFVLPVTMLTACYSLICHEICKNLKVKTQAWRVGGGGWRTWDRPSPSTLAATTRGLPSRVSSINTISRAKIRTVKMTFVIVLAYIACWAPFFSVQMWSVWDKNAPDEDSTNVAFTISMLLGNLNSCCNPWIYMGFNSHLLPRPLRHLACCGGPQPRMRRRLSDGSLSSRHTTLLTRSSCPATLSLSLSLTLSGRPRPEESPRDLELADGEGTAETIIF

[15] = target: Vasopressin V1a receptor (Homo sapiens, UniProt P37288); experiment: Displacement of [3H]vasopressin from human V1a vasopressin receptor
Sequence of Vasopressin V1a receptor (P37288 whole entry): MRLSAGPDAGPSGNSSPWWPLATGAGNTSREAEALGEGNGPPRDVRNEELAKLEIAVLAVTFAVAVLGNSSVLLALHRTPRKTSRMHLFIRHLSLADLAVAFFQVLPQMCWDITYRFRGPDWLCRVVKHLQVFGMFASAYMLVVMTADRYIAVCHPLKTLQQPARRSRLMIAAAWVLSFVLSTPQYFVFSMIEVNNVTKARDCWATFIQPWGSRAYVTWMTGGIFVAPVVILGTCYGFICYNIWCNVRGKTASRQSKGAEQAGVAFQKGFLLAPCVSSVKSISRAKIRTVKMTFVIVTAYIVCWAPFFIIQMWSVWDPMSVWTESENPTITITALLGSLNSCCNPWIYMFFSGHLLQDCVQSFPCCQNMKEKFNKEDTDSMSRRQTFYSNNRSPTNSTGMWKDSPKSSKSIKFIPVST

[16] = Per oral administration of 0.6 mg/Kg of dose required for measuring Area under concentration of curve in dog; conditions: in vivo

Ki [1] [nM]	chromatographic logD [5]	AUC [6] [ng·h/mL]	Compound	other results
6.31	–	–	CC(=O)Nc1cccc([C@H](C(=O)NC(C)(C)C)N2C(=O)[C@@H](C3Cc4ccccc4C3)NC(=O)[C@H]2CC(C)C)c1	–
79.4	–	–	CC(C)C[C@@H]1C(=O)N[C@H](C2Cc3ccccc3C2)C(=O)N1[C@H](C(=O)NC(C)C)c1ccc(C(F)(F)F)cc1	–
5.01	–	–	CC(C)C[C@@H]1C(=O)N[C@H](C2Cc3ccccc3C2)C(=O)N1[C@@H](C(=O)NC(C)(C)C)c1ccccc1	–
316	–	–	CC(C)C[C@@H]1CN[C@H](C2Cc3ccccc3C2)C(=O)N1[C@@H](C(=O)NC(C)C)c1ccccc1	–
63.1	–	–	C=CCN1C(=O)[C@@H](CC(C)C)N([C@@H](C(=O)NC(C)C)c2ccccc2)C(=O)[C@H]1C1Cc2ccccc2C1	–
10	2.4	60	CC(C)C[C@@H]1C(=O)N[C@H](C2Cc3ccccc3C2)C(=O)N1[C@@H](C(=O)NC(C)C)c1ccc(S(C)(=O)=O)cc1	bioavailability [2]: 3%; Vd [3]: 0.7 L/kg; half-life [4]: 90 min; CL [7]: 21 mL/min/kg
50.1	–	–	Cc1ccc([C@@H](C(=O)NC(C)C)N2C(=O)[C@@H](C3Cc4ccccc4C3)NC(=O)[C@H]2CC(C)C)cc1	–
–	–	–	CC(C)C[C@@H]1C(=O)N[C@H](C2Cc3ccccc3C2)C(=O)N1[C@@H](C(=O)NC(C)C)c1ccc(F)cc1F	AUC [8]: 291 ng·h/mL; Vd [9]: 1.2 L/kg; F [10]: 33%; Ki [11]: 631 nM; AUC [12]: 121 ng·h/mL; CL [13]: 11 mL/min/kg; Ki [14]: > 6.31 µM; Ki [15]: > 6.31 µM
3.16	3.4	287	CC(C)C[C@@H]1C(=O)N[C@H](C2Cc3ccccc3C2)C(=O)N1[C@@H](C(=O)NC(C)C)c1ccc(N(C)C)cc1	Vd [9]: 1.7 L/kg; bioavailability [10]: 50%; bioavailability [2]: 5%; Vd [3]: 2.3 L/kg; half-life [4]: 72 min; Ki [11]: > 79400 nM; CL [13]: 15 mL/min/kg; CL [7]: 48 mL/min/kg; Ki [14]: > 50.1 µM; Ki [15]: > 39.8 µM; AUC [16]: 335 ng·h/mL
158	–	–	CC(C)C[C@@H]1C(=O)N[C@H](C2Cc3ccccc3C2)C(=O)N1[C@H](C(=O)NC(C)C)c1ccc(C(N)=O)cc1	–
5.01	4.1	85	CC(C)C[C@@H]1C(=O)N[C@H](C2Cc3ccccc3C2)C(=O)N1[C@@H](C(=O)NC(C)(C)C)c1ccc(OC(F)(F)F)cc1	–
31.6	1.8	44	CC(C)C[C@@H]1C(=O)N[C@H](C2Cc3ccccc3C2)C(=O)N1[C@@H](C(=O)NC(C)C)c1ccc(C(N)=O)cc1	–
3.98	3.2	421	CC(C)C[C@@H]1C(=O)N[C@H](C2Cc3ccccc3C2)C(=O)N1[C@@H](C(=O)NC(C)C)c1ccc(F)cc1	Vd [9]: 0.8 L/kg; bioavailability [10]: 13%; bioavailability [2]: 13%; Vd [3]: 0.8 L/kg; half-life [4]: 54 min; Ki [11]: > 1260 nM; CL [13]: 5 mL/min/kg; CL [7]: 23 mL/min/kg; Ki [14]: > 6.31 µM; Ki [15]: > 6.31 µM; AUC [16]: 259 ng·h/mL
39.8	–	–	COc1ccc([C@@H](C(=O)NC(C)(C)C)N2C(=O)[C@@H](C3Cc4ccccc4C3)NC(=O)[C@H]2CC(C)C)cc1	–
100	–	–	CC(C)C[C@@H]1C(=O)N[C@H](C2Cc3ccccc3C2)C(=O)N1[C@H](C(=O)NC(C)C)c1ccc(S(C)(=O)=O)cc1	–
79.4	–	–	CC(C)C[C@@H]1C(=O)N[C@H](C2Cc3ccccc3C2)C(=O)N1[C@H](C(=O)NC(C)(C)C)c1ccccc1	–
5.01	3.7	280	CC(C)C[C@@H]1C(=O)N[C@H](C2Cc3ccccc3C2)C(=O)N1[C@@H](C(=O)NC(C)C)c1ccc(C(F)(F)F)cc1	–

Ki [1] [nM]	chromatographic logD [5]	AUC [6] [ng·h/mL]	Compound	other results
158	–	–	CC(C)C[C@@H]1C(=O)N[C@H](C2Cc3ccccc3C2)C(=O)N1[C@H](C(=O)NC(C)(C)C)c1ccc(Cl)cc1	–
50.1	–	–	CC(C)C[C@@H]1C(=O)N[C@H](C2Cc3ccccc3C2)C(=O)N1[C@H](C(=O)NC(C)C)c1ccccc1	–
1.58	–	–	CC(=O)Nc1ccc([C@H](C(=O)NC(C)C)N2C(=O)[C@@H](C3Cc4ccccc4C3)NC(=O)[C@H]2CC(C)C)cc1	–
25.1	–	–	CC(C)C[C@@H]1C(=O)N[C@H](C2Cc3ccccc3C2)C(=O)N1[C@H](C(=O)NC(C)C)c1ccc(N(C)C)cc1	–
158	–	–	CC(C)C[C@@H]1C(=O)N[C@H](C2Cc3ccccc3C2)C(=O)N1[C@@H](C(=O)NC(C)(C)C)c1cccc(N2CCN(C)CC2)c1	–
2.51	3.4	101	COc1ccc([C@H](C(=O)NC(C)(C)C)N2C(=O)[C@@H](C3Cc4ccccc4C3)NC(=O)[C@H]2CC(C)C)cc1	–
158	–	–	CC(C)C[C@@H]1C(=O)N[C@H](C2Cc3ccccc3C2)C(=O)N1[C@H](C(=O)NC(C)(C)C)c1ccc(OC(F)(F)F)cc1	–
2	2.4	59	CC(=O)Nc1ccc([C@H](C(=O)NC(C)(C)C)N2C(=O)[C@@H](C3Cc4ccccc4C3)NC(=O)[C@H]2CC(C)C)cc1	–
2	–	–	c1ccc2c(c1)CNCO2	–
126	–	–	CC(=O)Nc1ccc([C@@H](C(=O)NC(C)C)N2C(=O)[C@@H](C3Cc4ccccc4C3)NC(=O)[C@H]2CC(C)C)cc1	–
3.98	–	–	CC(C)C[C@@H]1C(=O)N[C@H](C2Cc3ccccc3C2)C(=O)N1[C@@H](C(=O)N(C)C(C)C)c1ccccc1	–
2.51	4	95	CC(C)C[C@@H]1C(=O)N[C@H](C2Cc3ccccc3C2)C(=O)N1[C@@H](C(=O)NC(C)(C)C)c1ccc(Cl)cc1	bioavailability [2]: 2%; Vd [3]: 0.4 L/kg; half-life [4]: 42 min; CL [7]: 43 mL/min/kg
25.1	–	–	CC(C)C[C@@H]1C(=O)N[C@H](C2Cc3ccccc3C2)C(=O)N1[C@@H](C(=O)NC(C)(C)C)c1ccc(N2CCN(C)CC2)cc1	–
3.98	3.2	114	CC(C)C[C@@H]1C(=O)N[C@H](C2Cc3ccccc3C2)C(=O)N1[C@@H](C(=O)NC(C)C)c1ccccc1	bioavailability [2]: 5%; Vd [3]: 0.8 L/kg; half-life [4]: 60 min; CL [7]: 29 mL/min/kg
100	–	–	CC(C)C[C@@H]1C(=O)N[C@H](C2Cc3ccccc3C2)C(=O)N1[C@H](C(=O)NC(C)C)c1ccc(F)cc1	–
3.98	3.5	–	Cc1ccc([C@H](C(=O)NC(C)C)N2C(=O)[C@@H](C3Cc4ccccc4C3)NC(=O)[C@H]2CC(C)C)cc1	Vd [3]: 0.6 L/kg; half-life [4]: 36 min; CL [7]: 37 mL/min/kg
